Measurements published in ChEMBL document CHEMBL3621107, “Ring fusion strategy for synthesis and lead optimization of sulfur-substituted anthra[1,2-c][1,2,5]thiadiazole-6,11-dione derivatives as promising scaffold of antitumor agents” (Eur J Med Chem, 2015).
pIC50: −log10 of the molar value.

Legend:
PC-3 = assay: Cytotoxicity against human PC3 cells after 48 hrs by SRB assay; type: functional, cell-based; conditions: PC-3, 48 h
Outline: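 Second-stage NCI-60 panel run by the NCI Developmental Therapeutics Program, covering nine tumour subpanels. Five concentrations were tested: 0.01, 0.1, 1, 10 and 100 μM. Percentage growth at each level was plotted against log10 drug concentration. GI50, TGI and LC50 were read from these dose-response curves. Subpanel MID values were divided into the full-panel MID to give selectivity ratios.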

DU-145 = assay: Cytotoxicity against human DU145 cells after 72 hrs by MTT assay; type: functional, cell-based; conditions: DU-145, 72 h
Outline: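 DU-145 cells grown in RPMI-1640 with 5% heat-inactivated fetal calf serum at 37 °C, 5% CO2. About 2×10^3 cells per well were seeded and incubated for 24 h. Compounds were dissolved in DMSO freshly and diluted into medium (vehicle 0.1% DMSO), then cells were exposed for 72 h. MTT was added for 3 h at 37 °C and absorbance read at 570 nm.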

[1] = Cytotoxicity against human WPMY-1cells assessed as survival rate after 72 hrs by MTT assay; type: cell-based; conditions: wpmy-1, 72 h
Outline: (§1)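 About 2×10^3 cells/well preincubated 24 h at 37 °C, 5% CO2. Compound freshly dissolved in DMSO, diluted into complete medium and added at various concentrations (vehicle 0.1% DMSO) for 72 h. MTT added for 3 h at 37 °C, absorbance read at 570 nm, survival rate derived.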

[2] = Cytotoxicity against human SV-HUC1 cells assessed as survival rate after 72 hrs by MTT assay; type: cell-based; conditions: sv-huc1, 72 h
Outline: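 SV-HUC-1 cells grown in Ham's F-12K with 5% heat-inactivated fetal calf serum, 37 °C, 5% CO2. About 2×10^3 cells/well plated for 24 h, then a range of compound concentrations (DMSO stock diluted into medium; vehicle 0.1% DMSO) for 72 h. MTT added for 3 h at 37 °C; absorbance 570 nm.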

[3] = Cytotoxicity against human RWPE1 cells assessed as survival rate after 72 hrs by MTT assay; type: cell-based, RWPE-1; conditions: rwpe-1, 72 h; outline: as §1

CCc1ccccc1Sc1cc2c(c3nsnc13)C(=O)c1ccccc1C2=O
pIC50 (PC-3): < 4.82
pIC50 (DU-145): < 4.82

O=C1c2ccccc2C(=O)c2c1cc(Sc1ccc(F)cc1)c1nsnc21
pIC50 (PC-3): 5.17
pIC50 (DU-145): 4.95

O=C1c2ccccc2C(=O)c2c1cc(Sc1ccccc1F)c1nsnc21
pIC50 (PC-3): < 4.82
pIC50 (DU-145): 5.12

CC(C)c1ccc(Sc2cc3c(c4nsnc24)C(=O)c2ccccc2C3=O)cc1
pIC50 (PC-3): < 4.82
pIC50 (DU-145): 4.86

CC(C)(C)c1ccc(CSc2cc3c(c4nsnc24)C(=O)c2ccccc2C3=O)cc1
pIC50 (PC-3): 5.02
pIC50 (DU-145): 5.44

O=C1c2ccccc2C(=O)c2c1cc(Sc1cccc(Br)c1)c1nsnc21
pIC50 (PC-3): 4.91
pIC50 (DU-145): 4.97

O=C1c2ccccc2C(=O)c2c1cc(Sc1ccc(Br)cc1)c1nsnc21
pIC50 (PC-3): < 4.82
pIC50 (DU-145): 4.88

CCCSc1cc2c(c3nsnc13)C(=O)c1ccccc1C2=O
pIC50 (PC-3): 5.27
pIC50 (DU-145): 5.59

Cc1ccc(Sc2cc3c(c4nsnc24)C(=O)c2ccccc2C3=O)cc1C
pIC50 (PC-3): < 4.82
pIC50 (DU-145): 4.85

Cc1ccc(C)c(Sc2cc3c(c4nsnc24)C(=O)c2ccccc2C3=O)c1
pIC50 (PC-3): 5.13
pIC50 (DU-145): 4.92

O=C1c2ccccc2C(=O)c2c1cc(SCCc1ccccc1)c1nsnc21
pIC50 (PC-3): < 4.82
pIC50 (DU-145): 5.02

O=C1c2ccccc2C(=O)c2c1cc(SCc1ccccc1Cl)c1nsnc21
pIC50 (PC-3): 5.26
pIC50 (DU-145): 5.20

CC(C)(C)c1ccc(Sc2cc3c(c4nsnc24)C(=O)c2ccccc2C3=O)cc1
pIC50 (PC-3): < 4.82
pIC50 (DU-145): 5.08

Cc1ccc(Sc2cc3c(c4nsnc24)C(=O)c2ccccc2C3=O)cc1
pIC50 (PC-3): < 4.82
pIC50 (DU-145): < 4.82

CCc1ccc(Sc2cc3c(c4nsnc24)C(=O)c2ccccc2C3=O)cc1
pIC50 (PC-3): 5.12
pIC50 (DU-145): 5.60

COc1cccc2c1C(=O)c1c(O)c3c(c(O)c1C2=O)C[C@@](O)(C(=O)CO)C[C@@H]3O[C@H]1C[C@H](N)[C@H](O)[C@H](C)O1 [DOXORUBICIN]
Activity [1]: Toxic
Activity [2]: Toxic
Activity [3]: Toxic

CC(C)c1ccccc1Sc1cc2c(c3nsnc13)C(=O)c1ccccc1C2=O
pIC50 (PC-3): < 4.82
pIC50 (DU-145): 4.84

O=C1c2ccccc2C(=O)c2c1cc(Sc1cccc(F)c1)c1nsnc21
pIC50 (PC-3): 5.05
pIC50 (DU-145): 4.90

O=C1c2ccccc2C(=O)c2c1cc(Sc1ccccc1Cl)c1nsnc21
pIC50 (PC-3): < 4.82
pIC50 (DU-145): < 4.82

Cc1cccc(Sc2cc3c(c4nsnc24)C(=O)c2ccccc2C3=O)c1
pIC50 (PC-3): < 4.82
pIC50 (DU-145): < 4.82

COc1ccccc1Sc1cc2c(c3nsnc13)C(=O)c1ccccc1C2=O
pIC50 (PC-3): < 4.82
pIC50 (DU-145): 4.89

O=C1c2ccccc2C(=O)c2c1cc(Sc1cc(Cl)c(Cl)cc1Cl)c1nsnc21
pIC50 (PC-3): < 4.82
pIC50 (DU-145): < 4.82
